The list is not random: actives were taken first. Their share in the collection is about 2.3%.
MsrA inhibitor – bovine MsrA inhibition; hit rate 0.75% among 360,000; inhibition, % at 15.5 µM; purified bovine MsrA, absorbance read-out; in the data active means inhibition above about 4.5%;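 further: 0% = vehicle wells with enzyme and 100% = reference inhibitor wells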
MC4R antag cAMP – antagonists of human melanocortin 4 receptor (MC4R); P32245; MC4R-expressing cells, MTII-stimulated cAMP, LANCE TR-FRET; inhibition, % at 6.5 µM; hit rate 0.48% among 360,000; AID 540295;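 active means inhibition above its plate's cutoff, the mean of tested wells on that plate plus 3 SD, cut at about 29% in these data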;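 further: 0% = Melanotan II alone and 100% = Melanotan II plus saturating MCL0020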
Target sequence (P32245 whole entry, looked up): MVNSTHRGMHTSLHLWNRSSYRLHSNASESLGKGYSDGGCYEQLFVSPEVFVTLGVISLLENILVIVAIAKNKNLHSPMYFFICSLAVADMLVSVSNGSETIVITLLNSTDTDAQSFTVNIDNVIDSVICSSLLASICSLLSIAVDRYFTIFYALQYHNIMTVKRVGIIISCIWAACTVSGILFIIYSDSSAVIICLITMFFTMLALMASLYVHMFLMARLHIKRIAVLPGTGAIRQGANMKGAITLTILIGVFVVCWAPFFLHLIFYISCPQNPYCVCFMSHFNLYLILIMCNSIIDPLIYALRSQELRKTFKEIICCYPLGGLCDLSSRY
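system = U2OS cells with stable human MC4R expression | also added = Melanotan II challenge after compound preincubation | dosing = one concentration, 6.5 µM nominal | incubation = compound 30 min, challenge 1 h, detection 1 h | measured by = TR-FRET with Eu-cAMP and labeled anti-cAMP, 671 nm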
bovine MsrA act – activates bovine MsrA enzyme. purified bovine MsrA, absorbance read-out. activation, % at 10.6 µM. hit rate 0.3% among 360,000. AID 602163; in the data active means activation above about 7.5%;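 further: 0% = vehicle and 100% = reference activator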
MC4R ag barr – agonists of human melanocortin 4 receptor (MC4R) beta-arrestin. P32245. activation, % at 8.9 µM. AID 540308. hit rate 0.98% among 360,000. U2OS MC4R beta-arrestin complementation, luminescence; percent of melanotan II response, DMSO zero;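 active means activation above a per-plate cutoff, the mean activation of sample wells on that plate plus 3 SD, cut at about 8% in these data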
cAMP nonselect – counter-screen for MC4R antagonists: nonselective cAMP signaling inhibitors. shares compounds with MC4R antag cAMP. parental U2OS, forskolin cAMP, LANCE TR-FRET. inhibition, % at 6.5 µM. AID 602193. hit rate 26% among 1,600;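 active means mean inhibition over triplicates above the low-control well mean plus 3 SD, set per campaign, cut at about 13% in these data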;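 further: signal is single emission at 671 nm which falls as cellular cAMP rises; 0% = forskolin-stimulated wells and 100% = buffer without forskolin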
MC4R cAMP antag – human MC4R cAMP antagonism confirmation. inhibition, % at 6.5 µM. MC4R-expressing cells, MTII-stimulated cAMP, TR-FRET. AID 602195. shares compounds with MC4R antag cAMP. hit rate 27% among 1,600; in the data active means inhibition above about 29%;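 further: 0% = agonist stimulated wells alone and 100% = agonist stimulated wells plus saturating reference antagonist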
Starred values were filed as active, the others as inactive; . = no result given.

SMILES	MsrA inhibitor	MC4R antag cAMP	bovine MsrA act	MC4R ag barr	cAMP nonselect	MC4R cAMP antag
CCN1/C(=c2/s/c(=C3/C(=O)N(c4ccccc4)N=C3C)n(CC)c2=O)C=Cc2ccccc21	-1	12	-5	-1	.	.
O=C(CN1CCCCCC1)Nc1cccc(NC(=O)CN2CCCCCC2)c1	1	6	0	-1	.	.
CCOC(=O)C1(Cc2ccccc2)CCCN(Cc2ccc(OCC)c(CO)c2)C1 (stereo not drawn)	1	-2	-1	-4	.	.
COc1ccc(CCNC2=C(Cl)C(=O)N(CCc3ccc(OC)c(OC)c3)C2=O)cc1OC	2	31*	-2	0	5	16
CC(=O)C1=C(O)C(=O)N(c2cc(C(C)(C)C)on2)C1c1ccc(C(C)C)cc1 (stereo not drawn)	.	0	-4	-1	.	.
O=C(CN1C(=O)C2C3C=CC(C3)C2C1=O)N1CC=C(c2ccccc2)CC1 (stereo not drawn)	1	10	-3	0	.	.
COc1cc(NC(=O)CN2CCC(Cc3ccccc3)CC2)c(C)cc1[N+](=O)[O-]	1	3	-2	9.5*	.	.
C[C@H](NC(=O)c1nc[nH]c1C(=O)N[C@@H](Cc1ccccc1)C(=O)OCc1ccccc1)C(=O)OC(C)(C)C	0	34*	2	8	8	11
CC(=O)c1cccc(CN2CCN(Cc3ccc(C)cc3)C(CCO)C2)c1 (stereo not drawn)	0	13	0	0	.	.
CN(C)C(=O)c1cccc(-c2cnc3c(NC=O)cc(-c4cccc(F)c4)cn23)c1	3	-16	-7	5	.	.
CC(=O)Nc1ccccc1OCCOc1ccc(Br)cc1	-1	36*	0	-1	1	-4
CC1(C)C[C@H]2C3=CCC4[C@@]5(C)CC[C@H](O[C@@H]6O[C@H](C(=O)O)[C@@H](O)[C@H](O)[C@H]6O)[C@@](C)(CO)C5CC[C@@]4(C)[C@]3(C)C[C@H](O)[C@@]2(CO)[C@@H](O)[C@@H]1O (stereo partly drawn)	0	19	-2	0	.	.
O=C(O)CCn1c(=O)n(CCC(=O)O)c(=O)n(CCC(=O)O)c1=O	1	29*	-3	-3	-3	-12
C=CC(=O)N1C/C(=C/c2ccc(F)cc2)C(=O)/C(=C\c2ccc(F)cc2)C1	5.1*	40*	-6	-5	28*	22
Nc1ccccc1C#CC(=O)c1ccccc1	3	54*	-4	-1	26*	52*
CC1Cc2ccccc2N1S(=O)(=O)c1cnc(Cl)c(Br)c1 (stereo not drawn)	1	30*	-4	-2	22*	38*
CCN1CCN(CCCNC(=O)c2ccc(/C=C3/Oc4ccccc4N(Cc4cccc(C)c4)C3=O)cc2)CC1	.	1	-2	-4	.	.
CCOC(=O)c1c(-c2ccccc2)oc2ccc(OCC(=O)O)cc12	1	2	-2	1	.	.
COc1ccccc1-c1cc(SC)c(C#N)c(=O)o1	1	50*	-5	-2	23*	38*
Cc1ccc(C2C(C(=O)c3cc4ccccc4o3)=C(O)C(=O)N2c2cc(C)on2)cc1 (stereo not drawn)	2	32*	-2	-1	9	5
O=C(c1ccco1)N1CCN(c2ncnc3sc4c(c23)CCC4)CC1	1	0	-12	0	.	.
CC(=O)Nc1cccc(OC(=O)COc2ccc(Br)cc2)c1	-1	29*	-2	2	-1	4
Cc1ccccc1OCc1nnc(SC(C)C(=O)O)n1-c1ccccc1 (stereo not drawn)	0	42*	1	-1	-2	-14
CCCCCCCCCCCCCCCCn1cc[n+](CC(C)=O)c1	.	29*	1	16*	3	33*
Cc1c(Cl)cccc1N1C(=O)C(N2C(=O)c3cccc([N+](=O)[O-])c3C2=O)C1c1cccs1 (stereo not drawn)	.	35*	-3	-4	-6	-4
SMILES	MsrA inhibitor	MC4R antag cAMP	bovine MsrA act	MC4R ag barr	cAMP nonselect	MC4R cAMP antag
CCn1c(C)nc2cc(C(=O)N/N=C(\C)c3ccc(OC)cc3O)ccc21	3	34*	-2	1	4	1
CC(C)(C#N)C(C)(C)c1nn[nH]n1	-1	7	-2	0	.	.
NC(=O)c1ccc(NCC2COc3ccccc3O2)c([N+](=O)[O-])c1 (stereo not drawn)	2	36*	-3	-1	-2	-3
COC(=O)CSc1nc2ccccn2c(=O)c1C=O	2	31*	-4	0	0	-10
O=C(NCCc1ccccc1)C(c1cccs1)N(C(=O)CCl)c1ccc(Cl)cc1 (stereo not drawn)	0	30*	0	34*	-34	31*
COc1ccc(C(=O)Cn2c(NCCCO)nc3ccccc32)cc1	1	1	-3	1	.	.
CCOC(=O)Cn1c(=N)n(CCOc2ccc(OC)cc2)c2ccccc21	.	2	-12	-1	.	.
CCOC(=O)c1ccccc1NC(=O)COC(=O)c1ccc(OCC(=O)N2CCOCC2)c(OCC)c1	-1	30*	-3	9.1*	0	4
Cc1cc(C)c(S(=O)(=O)N2CCCCC2)c(C)c1N(C)S(=O)(=O)c1ccccc1	0	3	9.7*	0	.	.
C[C@H](CO)N1C[C@H](C)[C@@H](CN(C)C(=O)Cc2ccccc2)OCc2cn(nn2)CCCC1=O	1	.	.	.	.	.
O=C(Nc1ccccc1)C1=C(c2ccccc2)S(=O)(=O)CCS1(=O)=O	0	47*	-8	-1	28*	37*
COC(=O)[C@]1(Sc2ccc(OC)cc2)CC(=O)N[C@@H]1c1ccccc1	0	.	-1	.	.	.
COc1ccc(-c2nnc(SCCC(=O)O)n2-c2ccccc2)cc1	0	14	-2	-2	.	.
Cc1ccc(C(=O)N/N=C/c2ccc([N+](=O)[O-])s2)cc1	3	-16	-2	3	.	.
Cc1cc(NC(=O)CSc2nc3ccccc3c(=O)n2Cc2ccccc2)no1	0	5	-4	8.5*	.	.
CCCCOc1ccc(C(=O)N/C(=C\c2cccc([N+](=O)[O-])c2)C(=O)OC(C)C)cc1	2	12	1	4	.	.
Cc1ccccc1NC(=S)N(CCN1CCCCC1)Cc1ccco1	1	31*	-2	3	1	-6
CC[C@]12C(=O)N(C)C[C@H]([C@@H]3C(=O)N(Cc4ccccc4)C(=O)[C@@H]31)N2C(=O)c1ccccc1	0	-2	-1	-1	.	.
Cc1ccc(C(=O)N2CCCCC2)cc1NC1=C(Cl)C(=O)N(Cc2ccccc2)C1=O	0	4	-6	-1	.	.
COc1ccc(/C=C/C(=O)c2ccc([N+](=O)[O-])o2)cc1OC	2	.	.	.	.	.
COC(=O)c1cc(S(=O)(=O)Nc2ccsc2C(=O)OC)oc1C	2	12	0	-1	.	.
CCOc1cc(/C=N/NC(=O)CSc2nncn2C)ccc1OC(=O)c1ccc(Cl)cc1	0	5	0	0	.	.
Cc1nn(C)c2nc(-c3cccs3)cc(C(F)(F)F)c12	1	1	-6	1	.	.
N#Cc1ccsc1NC(=O)c1ccc(Cl)c([N+](=O)[O-])c1	1	36*	-3	-1	10	11

High-throughput results from PubChem BioAssay.
